Assay results from publication PMC4672865 (Organic letters, 2015).

Molecular target: DNA polymerase β (pol β) (Homo sapiens, UniProt P06746)
Test: X-ray crystal structure of ternary complex with DNA
Format: biochemical
Summary of the method: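 Standard gel assay of pol β: test compound at variable concentrations against a constant dTTP concentration. An observed rate is determined at each inhibitor concentration, rates are plotted against inhibitor concentration, and the data are fit to a hyperbolic decay curve to calculate Ki. Crystal structures are of ternary complexes of test compound with pol β and DNA.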

Ki [µM] | Structure (SMILES)
23 | Cc1cn([C@H]2C[C@H](O)[C@@H](COP(=O)(O)NP(=O)(O)CP(=O)(O)O)O2)c(=O)[nH]c1=O [1b, (α,β)-NH-(β,γ)-CH2-dTTP]
2.7 | Cc1cn([C@H]2C[C@H](O)[C@@H](COP(=O)(O)CP(=O)(O)NP(=O)(O)O)O2)c(=O)[nH]c1=O [1a, (α,β)-CH2-(β,γ)-NH-dTTP]
